3 molecules from ChEMBL document CHEMBL3228038 (J Med Chem, 1979) can be followed below.

Activity calls are given as the source filed them. The calls are words filed in the database; no cut-off is given here.

Data set [1] relates to Mus musculus. Nature of the data set: Analgesic activity in Swiss Webster mouse at 4 nmol, icv after 10 to 120 mins by tail flick test. The class given is functional, organism-based. Summed up:
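Male Swiss Webster mice, 20-25 g. Compound given icv in 4 µL saline (working solution from ethanol/0.05 N HCl stock, evaporated under nitrogen). Agonist activity read by modified D'Amour-Smith tail-flick at intervals out to 2 h post-injection. Saline icv controls given in the same volume.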
Background: Thermal pain tests record how soon the animal reacts.

Data set [2] concerns Mus musculus. Nature of the data set: Inhibition of morphine-induced analgesia in Swiss Webster mouse assessed as change in morphine ED50 at 2.4 nmol, icv after 2 hrs by tail flick test. The class given is functional, organism-based.
Data set [3] concerns Mus musculus. Nature of the data set: Toxicity in Swiss Webster mouse assessed as lethargic behavior at 4 nmol, icv. Type of data set: organism-based. The conditions noted are these: in vivo, icv_or_intrathecal. Summed up: (§1)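 Male Swiss Webster mice, 20-25 g, observed after icv injection in 4 µL saline. Recorded: lethality and preceding tonic convulsions within 1.5 h, lethargy, startle reflex to hand clap, locomotor activity, and tail-flick latency.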

Data set [4] deals with Mus musculus. Nature of the data set: Toxicity in icv dosed Swiss Webster mouse assessed as change in tail flick latency. Type of data set: organism-based. The conditions noted are these: in vivo, icv_or_intrathecal. In short, it runs like this: as §1
Data set [5] relates to Mus musculus. Nature of the data set: Toxicity in icv dosed Swiss Webster mouse assessed as decrease in locomotor activity. Type of data set: organism-based. As to conditions: in vivo, icv_or_intrathecal. Summed up:
as §1

In data set [6] the test system is Mus musculus. Nature of the data set: Toxicity in icv dosed Swiss Webster mouse assessed as suppression of startle reflex to loud and abrupt auditory stimulus. Type of data set: organism-based. The conditions noted are these: in vivo, icv_or_intrathecal. Summed up: as §1
For data set [7], the system named is Mus musculus. Nature of the data set: Effect on development of dependence to morphine in Swiss Webster mouse assessed as increase in naloxone ED50 for eliciting withdrawal jumping at 0.24 nmol, icv after 24 hrs relative to control. Type of data set: functional, organism-based. In short, it runs like this:
(§2)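 Male Swiss Webster mice, 20-25 g. Given icv injection (4 µL saline vehicle) immediately after sc implantation of a 50 mg morphine or placebo pellet. At 24 and 72 h, naloxone given sc (10 mL/kg saline) and ED50 taken for precipitated withdrawal jumping (Way method). Groups of 4-5 mice per ED50.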

Data set [8] concerns Mus musculus. In words: Effect on development of dependence to morphine in Swiss Webster mouse assessed as increase in naloxone ED50 for eliciting withdrawal jumping at 0.24 nmol, icv after 72 hrs relative to control. The class given is functional, organism-based. In short, it runs like this: as §2
Data set [9] concerns Mus musculus. Nature of the data set: Toxicity in Swiss Webster mouse assessed as lethality at 4.8 nmol, icv after 1.5 hrs. As to conditions: in vivo, icv_or_intrathecal. Type of data set: organism-based. In short, it runs like this: as §1
Data set [10] relates to Mus musculus. Nature of the data set: Toxicity in Swiss Webster mouse assessed as tonic convulsions at 4.8 nmol, icv. Type of data set: organism-based. As to conditions: in vivo, icv_or_intrathecal. Summed up: as §1
Data set [11] concerns Mus musculus. Nature of the data set: Toxicity in Swiss Webster mouse assessed as mortality at 2.4 nmol, icv. Type of data set: organism-based. As to conditions: in vivo, icv_or_intrathecal. In short, it runs like this:
as §1

Data set [12] concerns Mus musculus. In words: Toxicity in icv dosed Swiss Webster mouse assessed as lethargic behavior. The class given is organism-based. The conditions noted are these: in vivo, icv_or_intrathecal. In short, it runs like this:
as §1

In the case of `O=C(O)CCCc1ccc(N(CCCl)CCCl)cc1` [CHLORAMBUCIL], the result in data set [1] was inactive. Further, the inhibition result in data set [2] was “inactive”. Further, the Activity result in [3] is “Toxic”; in [4], “Non-toxic”; in data set [5] it was “Toxic”; in data set [6] it was “Non-toxic”.
In the case of `O=C1CC[C@@]2(O)[C@H]3Cc4ccc(O)c5c4[C@@]2(CCN3CC2CC2)[C@H]1O5`, the outcome in data set [7] and in data set [8] was inactive. Besides, in data set [2], the inhibition entry is “inactive”.
`Oc1ccc2c3c1O[C@H]1[C@H](N(CCCl)CCCl)CC[C@@]4(O)[C@@H](C2)N(CC2CC2)CC[C@]314`: the Activity entry in [9] is “Toxic”; in data set [10], “Toxic”; in data set [11] it was “Toxic”; in data set [4] it was “Non-toxic”; in [5], “Toxic”; in data set [6], “Non-toxic”. In addition, in data set [12], the Activity entry was “Toxic”.
